Legend:
[1] = Inhibitory concentration against ACPD-sensitive radioligand [3H]glutamate binding to Group II Metabotropic glutamate receptor in rat forebrain membranes; type: cell membranes, Membrane
Summary of the method: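 Rat forebrain membranes; displacement of ACPD-sensitive [3H]glutamate binding (10 nM radioligand).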

[2] = biological target: Glutamate receptor ionotropic, kainate; test: Inhibitory concentration against radioligand [3H]-Kainate binding to Ionotropic glutamate receptor kainate in rat forebrain membranes; type: cell membranes, Membrane
Summary of the method: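 Rat forebrain membranes; displacement of [3H]kainate (5 nM) binding. Compounds screened at concentrations up to 100 µM (triplicate analysis at 1, 10 and 100 µM).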

[3] = biological target: Glutamate receptor ionotropic, AMPA (Rattus norvegicus, UniProt P19490+P19491+P19492+P19493); test: Inhibitory concentration against radioligand [3H]AMPA binding to Ionotropic glutamate receptor AMPA in rat forebrain membranes; type: cell membranes, Membrane
Glutamate NMDA receptor = test: Inhibitory concentration against radioligand [3H]CGS-19,755 binding to N-methyl-D-aspartate glutamate receptor in rat forebrain membranes; type: cell membranes, Membrane
Summary of the method: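 Rat forebrain membranes; displacement of [3H]CGS19755 (10 nM) binding. Compounds screened at concentrations up to 100 µM (triplicate analysis at 1, 10 and 100 µM).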

Rattus norvegicus [4] = species on record: Rattus norvegicus; test: Compound was evaluated by measuring the ability to influence forskolin-stimulated cAMP formation in adult rat cerebral cortical slices; type: functional
Summary of the method: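 Adult rat cerebral cortical slices; cAMP formation stimulated with forskolin (30 µM), and suppression of that cAMP formation measured. EC50 values derived from concentration-response curves.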

Mus musculus [5] = test: Intraperitoneal effective dose evaluated in mice by mouse limbic seizure assay; type: functional, Limbic system
Summary of the method: (§1)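 Male NIH Swiss mice (20-25 g) given test drug ip or po 30 min before unilateral intracerebral 1S,3R-ACPD (400 nmol), injected 2 mm lateral to bregma at 3.7 mm depth. Scored as the number of animals showing limbic seizures (clonic forelimb contractions, rearing, falling) during the observation period. ED50 in mg/kg.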

Rattus norvegicus [6] = species on record: Rattus norvegicus; test: Compound was evaluated by measuring the ability to influence stimulated basal [3H]-IP formation in adult rat cerebral cortical slices.; type: functional
Summary of the method: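 Rat cerebral cortical slices labeled for [3H]phosphoinositide hydrolysis; accumulation of tritiated inositol monophosphates ([3H]IP) measured against basal levels. Concentrations tested up to 300 µM.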

Mus musculus [7] = species on record: Mus musculus; test: Oral effective dose evaluated in mice by mouse limbic seizure assay; type: functional, Limbic system; summary of the method: as §1
Mus musculus [8] = species on record: Mus musculus; test: Oral effective dose was evaluated in mice by automated elevated plus-maze assay; type: functional
Summary of the method: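 Male NIH Swiss mice (20-35 g), acclimated ≥3 days on a 12 h light/dark cycle, dosed 30 min before a 5-min test on an automated elevated plus maze. Mice started on the closed platform; closed arm, open arm and nosepoke counts recorded. Dose-response for open arm activity gives the ED50 (mg/kg).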

## N[C@@]1(C(=O)O)CC[C@H]2[C@H](C(=O)O)[C@H]21 (stereo in doubt; (-)-9)
[1]
  IC50: > 100 µM
[2]
  IC50: > 100 µM
[3]
  IC50: > 100 µM
Glutamate NMDA receptor
  IC50: > 100 µM
Rattus norvegicus [4]
  EC50: > 300 µM
Mus musculus [5]
  ED50: > 100 mg/kg

## N[C@]1(C(=O)O)CC[C@H]2[C@H](C(=O)O)[C@H]21 (racemic)
[1]
  IC50: > 100 µM
[2]
  IC50: > 100 µM
[3]
  IC50: > 100 µM
Glutamate NMDA receptor
  IC50: 62.4 µM

## N[C@H](C(=O)O)[C@H]1C[C@@H]1C(=O)O
[1]
  IC50: 0.454 µM
[2]
  IC50: > 100 µM
Glutamate NMDA receptor
  IC50: > 100 µM
Rattus norvegicus [4]; Rattus norvegicus
  EC50: 1.1 µM
Rattus norvegicus [6]
  EC50: 25.4 µM

## N[C@@]1(C(=O)O)CC[C@H]2[C@H](C(=O)O)[C@H]21 (stereo in doubt; (+)-9)
[1]
  IC50: 0.18 µM
Mus musculus [7]
  ED50: 45.6 mg/kg
Mus musculus [8]
  ED50: 0.5 mg/kg
Rattus norvegicus [4]
  EC50: 0.055 µM
Rattus norvegicus [6]
  EC50: > 300 µM
Mus musculus [5]
  ED50: 17 mg/kg

## N[C@@]1(C(=O)O)CC[C@H]2[C@H](C(=O)O)[C@H]21 (racemic)
[1]
  IC50: 0.318 µM
Rattus norvegicus [4]
  EC50: 0.086 µM

— ChEMBL document CHEMBL1130337 (J Med Chem, 1997)
